Data reported in ChEMBL document CHEMBL1938356, “Structure-activity relationship of salicylic acid derivatives on inhibition of TNF-α dependent NFκB activity: Implication on anti-inflammatory effect of N-(5-chlorosalicyloyl)phenethylamine against experimental colitis” (Eur J Med Chem, 2012).
Active and inactive are the calls of the source. The calls are words filed in the database; no cut-off is given here.

Legend:
Rattus norvegicus [1] = assay: Antiinflammatory activity against trinitrobenzenesulfonic acid-induced colitis in rat assessed as decrease in CINC2 protein expression at 30 mM administered rectally QD for 6 days; type: functional, organism-based
Rattus norvegicus [2] = assay: Antiinflammatory activity against trinitrobenzenesulfonic acid-induced colitis in rat assessed as healing of damaged colon at 30 mM administered rectally QD for 6 days; type: functional, organism-based
In short: (§1)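 TNBS colitis in rats: after a 24 h fast with free access to water and light ether anaesthesia, TNBS (15 mg/0.3 ml/rat in 50% aqueous ethanol) was instilled through a rectal cannula whose tip sat 8 cm proximal to the anus. From day 3, drug in PBS (500 µL; 100 or 300 µM, or sodium 5-aminosalicylate 30 mM) was given rectally once daily for 6 days, then rats were sacrificed.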

Rattus norvegicus [3] = assay: Antiinflammatory activity against trinitrobenzenesulfonic acid-induced colitis in rat assessed as decrease in myeloperoxidase activity at 30 mM administered rectally QD for 6 days; type: functional, organism-based; in short: as §1
Rattus norvegicus [4] = assay: Antiinflammatory activity against trinitrobenzenesulfonic acid-induced colitis in rat assessed as decrease in COX2 protein at 30 mM administered rectally QD for 6 days; type: functional, organism-based; in short: as §1
HCT-116 [5] = assay: Inhibition of TNF-alpha-induced NF-kappaB activation in human HCT116 cells at 1 mM after 6 hrs by luciferase reporter gene assay; type: cell-based
In short: (§2)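 HCT116 cells at 50-60% confluence were cotransfected (Fugene) with an NFκB-dependent firefly luciferase plasmid and CMV Renilla plasmid (4 ng). After 24 h, cells received TNF-α (1 ng/ml) plus compound for 6 h, then were lysed. Dual-luciferase read-out, firefly normalized to Renilla. IC50 came from varied concentrations.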

RAW264.7 [6] = assay: Inhibition of NF-kappaB-mediated iNOS protein expression in LPS-stimulated mouse RAW264.7 cells at 0.5 to 2 mM by Western blot analysis; type: cell-based
In short: (§3)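 RAW264.7 cells in DMEM with 10% FBS were pretreated with a range of drug concentrations and stimulated with LPS. iNOS was immunoblotted in whole-cell lysates (30-40 µg), α-tubulin served as loading control, in duplicate.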

[7] = (§4) Inhibition of TNF-alpha-induced NF-kappaB activation in human HCT116 cells after 6 hrs by luciferase reporter gene assay; type: cell-based; conditions: HCT-116, 6 h; in short: as §2
RAW264.7 [8] = assay: Inhibition of NF-kappaB-mediated iNOS protein expression in LPS-stimulated mouse RAW264.7 cells at 0.1 mM by Western blot analysis; type: cell-based
In short: (§5)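 RAW264.7 cells grown in DMEM with 10% FBS were pretreated 1 h with drug, then stimulated with LPS (1 ng/ml) for 6 h. iNOS was immunoblotted in whole-cell lysates (30-40 µg) with a polyclonal antibody, α-tubulin served as loading control, in duplicate.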

HCT-116 [9] = assay: as §4; type: cell-based; in short: as §2
RAW264.7 [10] = assay: Inhibition of NF-kappaB-mediated iNOS protein expression in LPS-stimulated mouse RAW264.7 cells at 0.25 mM by Western blot analysis; type: cell-based; in short: as §5
RAW264.7 [11] = assay: Inhibition of NF-kappaB-mediated iNOS protein expression in LPS-stimulated mouse RAW264.7 cells at 1 to 4 mM by Western blot analysis; type: cell-based; in short: as §3
RAW264.7 [12] = conditions: Mus musculus, 5 mM
RAW264.7 [13] = conditions: Mus musculus, 2 to 4 mM
Rattus norvegicus [14] = assay: Antiinflammatory activity against trinitrobenzenesulfonic acid-induced colitis in rat assessed as decrease in CINC-3 protein at 300 uM administered rectally QD for 6 days; type: functional, organism-based; in short: as §1
Rattus norvegicus [15] = assay: Antiinflammatory activity against trinitrobenzenesulfonic acid-induced colitis in rat assessed as healing of damaged colon administered rectally QD for 6 days; type: functional, organism-based; in short: as §1
Rattus norvegicus [16] = assay: Antiinflammatory activity against trinitrobenzenesulfonic acid-induced colitis in rat assessed as decrease in COX2 protein at 300 uM administered rectally QD for 6 days; type: functional, organism-based; in short: as §1
Rattus norvegicus [17] = assay: Antiinflammatory activity against trinitrobenzenesulfonic acid-induced colitis in rat assessed as decrease in CINC2 protein expression administered rectally QD for 6 days; type: functional, organism-based
Rattus norvegicus [18] = assay: Antiinflammatory activity against trinitrobenzenesulfonic acid-induced colitis in rat assessed as decrease in COX2 protein administered rectally QD for 6 days; type: functional, organism-based; in short: as §1
Rattus norvegicus [19] = assay: Antiinflammatory activity against trinitrobenzenesulfonic acid-induced colitis in rat assessed as healing of damaged colon at 300 uM administered rectally QD for 6 days; type: functional, organism-based; in short: as §1
Rattus norvegicus [20] = assay: Antiinflammatory activity against trinitrobenzenesulfonic acid-induced colitis in rat assessed as decrease in myeloperoxidase activity at 300 uM administered rectally QD for 6 days; type: functional; design: scale not given: the % may be the effect or the level left; in short: as §1
Rattus norvegicus [21] = assay: Antiinflammatory activity against trinitrobenzenesulfonic acid-induced colitis in rat assessed as decrease in myeloperoxidase activity at 100 uM administered rectally QD for 6 days; type: functional; design: scale not given: the % may be the effect or the level left; in short: as §1

Structure (SMILES): Nc1ccc(O)c(C(=O)O)c1
- Activity (Rattus norvegicus [1]): Active
- Activity (Rattus norvegicus [2]): Active
- Activity (Rattus norvegicus [3]): Active
- Activity (Rattus norvegicus [4]): Active
- inhibition (HCT-116 [5]): Active

Structure (SMILES): NC(=O)c1cc(Cl)ccc1O
- inhibition (RAW264.7 [6]): Active

Structure (SMILES): O=C(c1cc(Cl)ccc1O)N1CCCCC1
- IC50 [7]: > 250 µM

Structure (SMILES): CNC(=O)c1cc(Cl)ccc1O
- IC50 [7]: > 250 µM

Structure (SMILES): O=C(c1cc(Cl)ccc1O)N1CCN(c2ccccc2)CC1
- IC50 [7]: > 250 µM

Structure (SMILES): CN1CCN(C(=O)c2cc(Cl)ccc2O)CC1
- IC50 [7]: > 250 µM

Structure (SMILES): O=C(NCCCc1ccccc1)c1cc(Cl)ccc1O
- inhibition (RAW264.7 [8]): Active
- inhibition (HCT-116 [9]): Dose-dependent effect
- IC50 [7]: 17 µM

Structure (SMILES): O=C(O)c1cc(-c2ccc(F)cc2F)ccc1O
- inhibition (HCT-116 [5]): Active

Structure (SMILES): O=C(NCCc1ccc(O)cc1)c1cc(Cl)ccc1O
- inhibition (RAW264.7 [10]): Active
- inhibition (HCT-116 [9]): Dose-dependent effect
- IC50 [7]: 91 µM

Structure (SMILES): NC(=O)c1ccccc1O
- inhibition (RAW264.7 [11]): Active
- inhibition (HCT-116 [5]): Active

Structure (SMILES): CN(C)C(=O)c1cc(Cl)ccc1O
- IC50 [7]: > 250 µM

Structure (SMILES): CCCCCCNC(=O)c1cc(Cl)ccc1O
- IC50 [7]: 95 µM

Structure (SMILES): O=C(NCc1ccccc1)c1cc(Cl)ccc1O
- IC50 [7]: 105 µM

Structure (SMILES): O=C(O)c1ccccc1O
- inhibition (RAW264.7 [12]): Active
- inhibition (RAW264.7 [13]): Active
- inhibition (HCT-116 [5]): Active

Structure (SMILES): CC(=O)Oc1ccccc1C(=O)O
- inhibition (HCT-116 [5]): Active

Structure (SMILES): O=C(NCCc1ccccc1)c1cc(Cl)ccc1O
- Activity (Rattus norvegicus [14]): Active
- Activity (Rattus norvegicus [15]): Dose-dependent effect
- Activity (Rattus norvegicus [16]): Active
- Activity (Rattus norvegicus [17]): Dose-dependent effect
- Activity (Rattus norvegicus [18]): Dose-dependent effect
- inhibition (RAW264.7 [8]): Active
- Activity (Rattus norvegicus [19]): Active
- Activity (Rattus norvegicus [20]): 35%
- inhibition (HCT-116 [9]): Dose-dependent effect
- IC50 [7]: 15 µM
- Activity (Rattus norvegicus [21]): 60%

Structure (SMILES): O=C(c1cc(Cl)ccc1O)N1CCOCC1
- IC50 [7]: > 250 µM

Structure (SMILES): COC(=O)c1ccccc1O
- inhibition (HCT-116 [5]): Active

Structure (SMILES): O=C(O)c1cc([N+](=O)[O-])ccc1O
- inhibition (HCT-116 [5]): Active

Structure (SMILES): O=C(O)c1cc(Cl)ccc1O
- inhibition (RAW264.7 [11]): Active
- inhibition (HCT-116 [5]): Active

Structure (SMILES): O=C(c1cc(Cl)ccc1O)N1CCNCC1
- IC50 [7]: > 250 µM
